Key:
CLL cells = test: CLL apoptosis assay; assay type: cell-based, human; conditions: 20μM, 48 h, median and standard deviation of three assays
Summary of the method: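 PBMC from heparinized blood of CLL patients, isolated on Histopaque 1077 and washed. Plated at 1 million cells/well in RPMI 1640 with 10% FBS, 20 mM L-glutamine and penicillin/streptomycin. Exposed to 20μM test compound or vehicle for 48 h at 37°C, 5% CO2. Harvested, stained 10 min at 37°C with Hoechst 33342 (0.25 μg/mL final), then analysed by flow cytometry.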

Human PDE4A10 = Human PDE4A10 (Homo sapiens, UniProt P27815); test: In vitro PDE assay; assay type: biochemical
Summary of the method: (§1)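 Radiolabelled cAMP hydrolysis with cAMP substrate at 40nM. Reactions stopped in linear phase with 0.2 M ZnSO4, hydrolysis limited to ~50% conversion. 5′-AMP precipitated with 0.25 N Ba(OH)2 and pelleted by centrifugation for 15 min. Supernatant radioactivity counted by scintillation.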

murine PDE4A1 = murine PDE4A1 (Mus musculus, UniProt O89084); test: Yeast-based HTS; assay type: cell-based; conditions: duplicate plates, OD600 after 48 h
Sequence of murine PDE4A1 (O89084 1-610 isoform O89084-2): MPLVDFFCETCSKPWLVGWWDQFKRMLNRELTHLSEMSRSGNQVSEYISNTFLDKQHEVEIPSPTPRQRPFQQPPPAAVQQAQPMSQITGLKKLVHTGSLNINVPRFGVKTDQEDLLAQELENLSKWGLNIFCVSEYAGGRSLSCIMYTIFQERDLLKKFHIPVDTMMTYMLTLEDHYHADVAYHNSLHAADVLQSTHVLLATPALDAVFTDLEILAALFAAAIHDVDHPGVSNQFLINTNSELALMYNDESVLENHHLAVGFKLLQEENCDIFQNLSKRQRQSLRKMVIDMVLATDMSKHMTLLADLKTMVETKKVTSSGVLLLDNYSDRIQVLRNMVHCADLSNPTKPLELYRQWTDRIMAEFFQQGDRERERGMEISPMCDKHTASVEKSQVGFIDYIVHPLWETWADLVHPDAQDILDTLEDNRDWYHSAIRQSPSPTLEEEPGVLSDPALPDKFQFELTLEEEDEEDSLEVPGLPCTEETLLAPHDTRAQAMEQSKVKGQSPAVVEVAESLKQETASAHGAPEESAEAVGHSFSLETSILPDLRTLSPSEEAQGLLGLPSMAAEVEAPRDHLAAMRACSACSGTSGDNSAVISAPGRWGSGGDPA
Summary of the method: (§2)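 S. pombe gpa2Δ strains carrying the PKA-repressed fbp1-ura4+ reporter, with the PDE replacing endogenous Cgs2, grown in 5FOA medium. Compounds from 5 mg/mL stocks were pinned in. OD600 read after 48 h at 30°C. Run on duplicate plates; composite Z = replicate Z-score vector scaled by cosine correlation with the diagonal. Controls: 0.2% DMSO (negative), 5 mM cAMP (positive).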

[1] = test system: TNFα production by LPS-stimulated macrophage (U937 cells); test: TNFα assay; assay type: cell-based; conditions: 20μM
rat PDE4A5 = rat PDE4A5 (Rattus norvegicus, UniProt P54748); test: Yeast-based HTS; assay type: cell-based; conditions: duplicate plates, OD600 after 48 h
Summary of the method: as §2

human PDE1C = human PDE1C (Homo sapiens, UniProt Q14123); test: In vitro PDE assay; assay type: biochemical
Summary of the method: (§3)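 Recombinant PDE (human PDE1C, PDE3B, PDE5A1, PDE8A, PDE9A2, PDE10A1, PDE11A4; rat PDE2A) incubated with radiolabelled cyclic nucleotide substrate. Stopped in linear phase with 0.2 M ZnSO4, hydrolysis ≤~50%. 5′-nucleotide precipitated with 0.25 N Ba(OH)2 and spun down for 15 min. Supernatant radioactivity measured by scintillation counting.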

human PDE5A1 = human PDE5A1 (Homo sapiens, UniProt O76074); test: In vitro PDE assay; assay type: biochemical
Summary of the method: as §3

human PDE9A2 = human PDE9A2 (Homo sapiens, UniProt O76083); test: In vitro PDE assay; assay type: biochemical
Summary of the method: as §3

Human PDE4B2 = Human PDE4B2 (Homo sapiens, UniProt Q07343); test: In vitro PDE assay; assay type: biochemical
Sequence of Human PDE4B2 (Q07343 324-659): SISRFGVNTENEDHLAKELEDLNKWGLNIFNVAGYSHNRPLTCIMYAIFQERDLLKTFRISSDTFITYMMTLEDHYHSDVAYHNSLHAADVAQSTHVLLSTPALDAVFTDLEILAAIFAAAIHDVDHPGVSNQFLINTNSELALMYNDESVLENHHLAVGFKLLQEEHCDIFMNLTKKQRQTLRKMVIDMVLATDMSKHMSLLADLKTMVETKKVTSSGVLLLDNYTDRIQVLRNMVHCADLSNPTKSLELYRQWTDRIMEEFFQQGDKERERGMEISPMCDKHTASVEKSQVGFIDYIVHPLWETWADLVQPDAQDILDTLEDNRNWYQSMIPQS

[2] = test system: S. pombe strain that expresses Git2 adenylyl cyclase and human PDE4B2; test: Stationary phase viability of yeast; assay type: cell-based; conditions: 10μM BC54, three days in stationary phase
Summary of the method: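 S. pombe CHP1346 (git2+ cgs2-2) transformants expressing PDE4B2 or no PDE, plus CHP1207 (git2Δ cgs2-2) with PDE4B2. Grown to stationary phase for three days in EMM-leucine ± 10μM test compound. Diluted 100-fold in YES, then four 10-fold serial dilutions. Spotted onto YES, grown at 30°C and photographed.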

human PDE3B = human PDE3B (Homo sapiens, UniProt Q13370); test: In vitro PDE assay; assay type: biochemical
Sequence of human PDE3B (Q13370 whole entry): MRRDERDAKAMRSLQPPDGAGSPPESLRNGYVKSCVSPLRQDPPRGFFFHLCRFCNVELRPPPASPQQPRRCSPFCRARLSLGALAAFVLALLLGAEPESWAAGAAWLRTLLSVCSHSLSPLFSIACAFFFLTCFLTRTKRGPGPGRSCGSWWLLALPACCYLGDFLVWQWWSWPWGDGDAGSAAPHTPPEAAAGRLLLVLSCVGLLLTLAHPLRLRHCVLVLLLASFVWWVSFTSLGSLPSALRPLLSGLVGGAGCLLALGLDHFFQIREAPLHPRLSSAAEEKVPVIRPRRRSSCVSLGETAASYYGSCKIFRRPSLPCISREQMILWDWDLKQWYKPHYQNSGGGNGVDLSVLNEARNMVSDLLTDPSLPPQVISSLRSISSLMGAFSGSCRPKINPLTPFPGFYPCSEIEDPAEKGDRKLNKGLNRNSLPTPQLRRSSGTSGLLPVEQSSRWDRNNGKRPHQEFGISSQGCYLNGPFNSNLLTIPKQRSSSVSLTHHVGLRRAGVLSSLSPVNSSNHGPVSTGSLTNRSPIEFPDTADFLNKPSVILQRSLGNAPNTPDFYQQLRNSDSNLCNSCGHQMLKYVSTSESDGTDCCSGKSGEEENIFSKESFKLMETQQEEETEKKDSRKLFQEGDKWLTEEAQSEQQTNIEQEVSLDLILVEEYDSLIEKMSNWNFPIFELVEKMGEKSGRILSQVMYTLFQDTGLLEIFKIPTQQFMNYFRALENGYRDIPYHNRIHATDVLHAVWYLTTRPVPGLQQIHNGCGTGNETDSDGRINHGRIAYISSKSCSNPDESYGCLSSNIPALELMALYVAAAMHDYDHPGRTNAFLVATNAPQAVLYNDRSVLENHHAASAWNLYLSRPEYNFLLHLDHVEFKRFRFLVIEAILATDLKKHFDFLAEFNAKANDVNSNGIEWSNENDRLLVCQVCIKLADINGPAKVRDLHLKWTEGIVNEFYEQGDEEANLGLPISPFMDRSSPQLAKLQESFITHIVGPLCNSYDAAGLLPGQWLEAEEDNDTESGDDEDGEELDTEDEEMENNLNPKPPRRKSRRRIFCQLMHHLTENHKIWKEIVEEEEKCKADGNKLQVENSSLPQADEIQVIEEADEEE
Summary of the method: as §3

human PDE8A = human PDE8A (Homo sapiens, UniProt O60658); test: In vitro PDE assay; assay type: biochemical
Summary of the method: as §3

rat PDE2A = rat PDE2A (Rattus norvegicus, UniProt Q01062); test: In vitro PDE assay; assay type: biochemical
Sequence of rat PDE2A (Q01062 whole entry): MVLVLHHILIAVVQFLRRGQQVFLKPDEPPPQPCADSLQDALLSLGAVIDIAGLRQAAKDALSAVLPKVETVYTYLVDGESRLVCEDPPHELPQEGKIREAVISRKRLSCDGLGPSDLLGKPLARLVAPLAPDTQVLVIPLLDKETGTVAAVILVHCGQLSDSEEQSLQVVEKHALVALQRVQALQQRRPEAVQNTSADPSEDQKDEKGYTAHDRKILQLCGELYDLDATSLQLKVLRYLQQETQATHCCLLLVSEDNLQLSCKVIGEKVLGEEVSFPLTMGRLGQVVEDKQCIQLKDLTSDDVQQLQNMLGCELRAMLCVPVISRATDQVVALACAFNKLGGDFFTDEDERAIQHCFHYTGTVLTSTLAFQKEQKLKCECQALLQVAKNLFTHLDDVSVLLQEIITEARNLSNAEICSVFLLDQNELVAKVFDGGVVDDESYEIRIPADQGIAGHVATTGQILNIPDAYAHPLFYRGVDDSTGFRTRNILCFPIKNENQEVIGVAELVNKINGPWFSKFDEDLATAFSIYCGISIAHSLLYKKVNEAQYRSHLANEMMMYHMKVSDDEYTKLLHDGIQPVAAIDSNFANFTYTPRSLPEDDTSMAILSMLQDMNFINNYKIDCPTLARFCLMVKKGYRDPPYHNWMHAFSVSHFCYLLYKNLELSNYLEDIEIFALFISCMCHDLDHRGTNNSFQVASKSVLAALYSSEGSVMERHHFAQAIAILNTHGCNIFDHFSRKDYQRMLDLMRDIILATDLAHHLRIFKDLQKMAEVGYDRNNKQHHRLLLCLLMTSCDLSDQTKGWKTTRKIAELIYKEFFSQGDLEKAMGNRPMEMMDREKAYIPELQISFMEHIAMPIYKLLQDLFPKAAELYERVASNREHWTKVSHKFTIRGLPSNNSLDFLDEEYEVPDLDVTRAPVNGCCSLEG
Summary of the method: as §3

PDE7B [3] = molecular target: PDE7B (Homo sapiens, UniProt Q9NP56); test: In vitro PDE assay; assay type: biochemical
Sequence of PDE7B (Homo sapiens, UniProt Q9NP56) (Q9NP56 whole entry, the tested form may be a part): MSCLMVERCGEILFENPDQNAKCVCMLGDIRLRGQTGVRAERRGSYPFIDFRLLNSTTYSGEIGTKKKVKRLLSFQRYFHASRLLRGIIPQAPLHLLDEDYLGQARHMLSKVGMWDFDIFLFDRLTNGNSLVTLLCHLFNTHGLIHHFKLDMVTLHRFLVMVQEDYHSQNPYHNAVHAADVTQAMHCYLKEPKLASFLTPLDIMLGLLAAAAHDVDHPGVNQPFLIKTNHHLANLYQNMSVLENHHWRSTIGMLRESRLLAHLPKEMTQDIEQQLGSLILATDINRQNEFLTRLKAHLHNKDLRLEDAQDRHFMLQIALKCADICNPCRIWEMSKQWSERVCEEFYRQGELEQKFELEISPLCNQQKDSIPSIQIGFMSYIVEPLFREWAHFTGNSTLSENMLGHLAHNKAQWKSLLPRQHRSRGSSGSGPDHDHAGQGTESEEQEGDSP

[4] = molecular target: mutant PDE4B2^T407A catalytic domain (Homo sapiens, UniProt Q07343, T579A); test: In vitro enzyme assay, catalytic domain purified from E. coli; assay type: biochemical
Sequence of mutant PDE4B2^T407A catalytic domain (Q07343 324-659 T579A): as the sequence (Q07343 324-659) above, with T256A counted along it

human PDE11A4 = human PDE11A4 (Homo sapiens, UniProt Q9HCR9); test: In vitro PDE assay; assay type: biochemical
Summary of the method: as §3

human PDE7A = human PDE7A (Homo sapiens, UniProt Q13946); test: In vitro PDE assay; assay type: biochemical
Sequence of human PDE7A (Q13946 whole entry): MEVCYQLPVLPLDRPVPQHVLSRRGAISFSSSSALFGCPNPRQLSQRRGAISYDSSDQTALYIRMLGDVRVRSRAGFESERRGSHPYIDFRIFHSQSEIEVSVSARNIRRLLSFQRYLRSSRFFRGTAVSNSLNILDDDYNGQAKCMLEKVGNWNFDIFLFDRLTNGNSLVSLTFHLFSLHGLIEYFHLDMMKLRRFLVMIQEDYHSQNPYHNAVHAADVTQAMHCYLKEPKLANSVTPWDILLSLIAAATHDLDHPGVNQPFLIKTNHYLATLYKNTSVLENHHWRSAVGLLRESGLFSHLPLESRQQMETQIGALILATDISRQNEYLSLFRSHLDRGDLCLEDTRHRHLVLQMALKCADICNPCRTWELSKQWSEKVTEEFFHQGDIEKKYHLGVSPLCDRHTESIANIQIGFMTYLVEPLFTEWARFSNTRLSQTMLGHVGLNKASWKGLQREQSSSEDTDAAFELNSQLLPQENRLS
Summary of the method: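 Human PDE7 enzymes (PDE7A recombinant) assayed with 10nM cAMP substrate. Stopped during linear phase with 0.2 M ZnSO4, conversion kept near 50%. Product 5′-AMP removed by 0.25 N Ba(OH)2 precipitation and 15 min centrifugation. Remaining supernatant radioactivity read in scintillation fluid.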

murine PDE4B3 = murine PDE4B3 (Mus musculus, UniProt Q8VBU5); test: Yeast-based HTS; assay type: cell-based; conditions: duplicate plates, OD600 after 48 h
Summary of the method: as §2

[5] = test system: yeast strains that express human PDE4A1, PDE4B2, PDE4D3, PDE7A1 or PDE7B1; test: 5FOA growth assay, dose response; assay type: cell-based; conditions: dose response 0.05 μM to 50 μM
PDE8A = conditions: not a hit; cited from earlier work
human PDE10A1 = human PDE10A1 (Homo sapiens, UniProt Q9Y233); test: In vitro PDE assay; assay type: biochemical
Sequence of human PDE10A1 (Q9Y233 1-779 isoform Q9Y233-1): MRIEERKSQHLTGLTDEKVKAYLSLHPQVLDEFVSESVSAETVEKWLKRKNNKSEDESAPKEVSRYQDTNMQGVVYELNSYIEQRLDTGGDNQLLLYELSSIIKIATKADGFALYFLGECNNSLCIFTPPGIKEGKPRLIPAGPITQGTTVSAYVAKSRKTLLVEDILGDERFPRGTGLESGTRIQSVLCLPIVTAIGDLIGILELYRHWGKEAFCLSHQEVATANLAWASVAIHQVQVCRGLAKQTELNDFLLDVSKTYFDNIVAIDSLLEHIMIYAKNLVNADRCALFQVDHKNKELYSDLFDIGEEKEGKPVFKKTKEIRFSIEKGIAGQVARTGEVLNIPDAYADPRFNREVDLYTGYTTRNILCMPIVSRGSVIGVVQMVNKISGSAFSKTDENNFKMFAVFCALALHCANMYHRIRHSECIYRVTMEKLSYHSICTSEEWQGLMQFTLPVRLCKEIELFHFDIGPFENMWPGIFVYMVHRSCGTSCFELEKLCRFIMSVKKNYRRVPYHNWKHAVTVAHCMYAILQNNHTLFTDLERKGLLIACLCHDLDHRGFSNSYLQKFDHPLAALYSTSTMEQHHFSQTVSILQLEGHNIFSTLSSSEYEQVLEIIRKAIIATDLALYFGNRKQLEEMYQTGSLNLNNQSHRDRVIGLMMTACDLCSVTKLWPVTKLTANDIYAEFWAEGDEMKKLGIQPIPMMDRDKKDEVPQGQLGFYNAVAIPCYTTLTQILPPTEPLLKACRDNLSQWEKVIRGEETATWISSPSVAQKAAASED
Summary of the method: as §3

human PDE7A1 = human PDE7A1 (Homo sapiens, UniProt Q13946); test: Yeast-based HTS; assay type: cell-based; conditions: duplicate plates, OD600 after 48 h
Sequence of human PDE7A1 (Q13946 whole entry): as the sequence (Q13946 whole entry) above
Summary of the method: as §2

Human PDE4D2 = Human PDE4D2 (Homo sapiens, UniProt Q08499); test: In vitro PDE assay; assay type: biochemical
Summary of the method: as §1

PDE11A = conditions: very weak hit; cited from earlier work
[6] = test system: IL-2 production by PMA-PHA stimulated Jurkat T cells; test: IL-2 assay; assay type: cell-based; conditions: 20μM
[7] = test system: PDE4 and PDE7 relative to PDE2A and PDE11A; test: Selectivity from in vitro PDE assays; assay type: biochemical
PDE7B [8] = conditions: cited from earlier work
PDE7A = conditions: cited from earlier work

Q: With `COc1ccc(C2CNC(=O)C2)cc1OC1CCCC1` (stereo not drawn) [rolipram] as the molecule, how does the CLL apoptosis (CLL cells; Patient 1) read?
A: 76.7±0.76

Q: And the CLL apoptosis (CLL cells; Patient 2)?
A: 35.6±0.7

Q: And the CLL apoptosis (CLL cells; Patient 3)?
A: 20.3±2.18

Q: Which results are given for `CCOC(=O)c1cc2c(=O)n3ccccc3nc2n(C2CCCCC2)/c1=N\C(C)=O` [BC54, ethyl (2Z)-2-(acetylimino)-1-cyclohexyl-5-oxo-1,5-dihydro-2H-dipyrido[1,2-a:2′,3′-d] pyrimidine-3-carboxylate]?
A: IC50 (Human PDE4A10): 50 to 110 nM; Composite Z score (murine PDE4A1): > 40; TNFα production [1]: significantly reduces; Composite Z score (rat PDE4A5): > 40; IC50 (human PDE1C): > 10000 nM; IC50 (human PDE5A1): > 10000 nM; IC50 (human PDE9A2): > 10000 nM; IC50 (Human PDE4B2): 50 to 110 nM; reduction of stationary phase viability [2]: approximately ten-fold; IC50 (human PDE3B): > 10000 nM; IC50 (human PDE8A): > 10000 nM; IC50 (rat PDE2A): ~3000 nM; IC50 (PDE7B [3]): 140 nM; IC50 [4]: 124 ± 8.8 nM; CLL apoptosis (CLL cells; Patient 1): 87.3±0.76; CLL apoptosis (CLL cells; Patient 2): 58.8±3.12; CLL apoptosis (CLL cells; Patient 3): 39.8±1.79; IC50 (human PDE11A4): ~3000 nM; IC50 (human PDE7A): 140 nM; Composite Z score (murine PDE4B3): > 40; potency in 5FOA growth assay [5]: significant potency at sub-micromolar concentrations; Composite Z score (PDE8A): −2.35; IC50 (human PDE10A1): > 10000 nM; Composite Z score (human PDE7A1): > 40; IC50 (Human PDE4D2): 50 to 110 nM; Composite Z score (PDE11A): 7.74; IL-2 production [6]: significantly reduces; selectivity for PDE4 and PDE7 relative to PDE2A and PDE11A [7]: greater than 20 fold

Q: What does the source list for `Cc1ccc([N+](=O)[O-])cc1S(=O)(=O)N(C)C` [BRL50481, 3-(N,N-dimethylsulfonamido)-4-methyl-nitrobenzene]?
A: IC50 (PDE7B [8]): 12100 nM; CLL apoptosis (CLL cells; Patient 1): 52.5±0.78; CLL apoptosis (CLL cells; Patient 2): 26.3±1.02; CLL apoptosis (CLL cells; Patient 3): 5.1±0.72; IC50 (PDE7A): 150 nM
